Data taken from ChEMBL document CHEMBL1128487, “Reduced-size antagonists of luteinizing hormone-releasing hormone active in vitro” (1995).
Square brackets hold non-standard residues; d marks the D form. Peptide text beside a SMILES is read from it. 2Nal = N[C@@H](Cc1ccc2ccccc2c1)C(=O)O

Legend:
[1] = target: T1, Gonadotropin-releasing hormone receptor (Rattus norvegicus) (UniProt P30969); experiment: In vitro inhibition of LH release was determined in rat pituitary cells at a dose of 100 ug of analogue and 1 ng of LHRH; type: functional, cell-based; details: Pituitary gland cell
T1 sequence (whole entry): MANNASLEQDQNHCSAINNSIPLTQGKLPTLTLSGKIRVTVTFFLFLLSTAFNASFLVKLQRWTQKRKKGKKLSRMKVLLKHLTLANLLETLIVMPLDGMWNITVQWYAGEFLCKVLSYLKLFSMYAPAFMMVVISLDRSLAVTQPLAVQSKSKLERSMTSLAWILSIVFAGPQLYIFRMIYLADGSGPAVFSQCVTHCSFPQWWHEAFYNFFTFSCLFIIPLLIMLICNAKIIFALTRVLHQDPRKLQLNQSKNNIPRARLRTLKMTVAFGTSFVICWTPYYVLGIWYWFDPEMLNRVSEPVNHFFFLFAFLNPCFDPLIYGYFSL
Procedure, shortened: (§1)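 Anterior pituitaries from female Sprague-Dawley rats (240-260 g, 18 rats) were minced and dispersed in Gey's solution with trypsin, DNase I and LBBI. Cells were plated in DMEM with 0.45% glucose, 25 mM HEPES, serum, T and 100 nM dexamethasone at about 3.0 × 10^5 cells/mL and cultured 4 days at 37 °C in 8% CO2. Cells were then exposed to antagonist plus 1 ng LHRH in Gey's solution with 0.3% glucose for 2 h. LH in the medium was measured by RIA as ng/mL of RP-3.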

[2] = organism: Rattus norvegicus; experiment: In vitro inhibition of LH release in rat pituitary cells at a dose of 1 ng LHRH in absence of the compound.; type: functional, Pituitary gland cell; set-up: unit: ng/mL; procedure, shortened: as §1
[3] = target: T1, Gonadotropin-releasing hormone receptor (Rattus norvegicus); experiment: In vitro antagonistic activity against LH release in rat pituitary cells for control.; type: functional, cell-based; details: Pituitary gland cell; procedure, shortened: as §1
[4] = target: T1, Gonadotropin-releasing hormone receptor (Rattus norvegicus); experiment: In vitro inhibition of LH release was determined in rat pituitary cells at a dose of 10 ug of analogue and 1 ng of LHRH; type: functional, cell-based; details: Pituitary gland cell; procedure, shortened: as §1
[5] = target: T1, Gonadotropin-releasing hormone receptor (Rattus norvegicus); experiment: In vitro inhibition of LH release determined in rat pituitary cells at a dose of 3 ug of analogue and 1 ng of LHRH; type: functional, cell-based; details: Pituitary gland cell; procedure, shortened: as §1
[6] = target: T1, Gonadotropin-releasing hormone receptor (Rattus norvegicus); experiment: In vitro inhibition of LH release was determined in rat pituitary cells at a dose of 30 ug of analogue and 1 ng of LHRH; type: functional, cell-based; details: Pituitary gland cell; procedure, shortened: as §1
[7] = target: T1, Gonadotropin-releasing hormone receptor (Rattus norvegicus); experiment: In vitro inhibition of LH release in rat pituitary cells at a dose of 1 ug of analogue and 1 ng of LHRH.; type: functional, cell-based; details: Pituitary gland cell; procedure, shortened: as §1
[8] = target: T1, Gonadotropin-releasing hormone receptor (Rattus norvegicus); experiment: In vitro inhibition of LH release was determined in rat pituitary cells at a dose of 0.1 ug of analogue and 1 ng of LHRH; type: functional, cell-based; details: Pituitary gland cell; procedure, shortened: as §1
[9] = target: T1, Gonadotropin-releasing hormone receptor (Rattus norvegicus); experiment: In vitro inhibition of LH release was determined in rat pituitary cells at a dose of 0.3 ug of analogue and 1 ng of LHRH; type: functional, cell-based; details: Pituitary gland cell; procedure, shortened: as §1
[10] = target: T1, Gonadotropin-releasing hormone receptor (Rattus norvegicus); experiment: In vitro inhibition of LH release was determined in rat pituitary cells at a dose of 0.03 ug of analogue and 1 ng of LHRH; type: functional, cell-based; details: Pituitary gland cell; procedure, shortened: as §1

Row | Activity [1] | Activity [3] | Activity [4] | Activity [5] | Activity [6] | Activity [7] | Activity [8] | Activity [9] | Activity [10] | Compound | Activity [2]
1 | 8 | 2.3 | 75 | 145 | 26 | 147 | – | – | – | CC(=O)NC(Cc1ccc2ccccc2c1)C(=O)N[C@@H](CCCCNC(=O)c1ccccn1)C(=O)N[C@@H](CCCN=C(N)N)C(=O)NC(C)C(N)=O (single isomer, unassigned) | 156
2 | – | – | – | – | – | – | – | – | – | CCNC(=O)[C@@H]1CCCN1C(=O)[C@H](CCCN=C(N)N)NC(=O)[C@H](CC(C)C)NC(=O)[C@@H](CCCCNC(=O)c1ccccn1)NC(=O)[C@H](CCCCNC(=O)c1ccccn1)NC(=O)[C@H](CO)NC(=O)[C@@H](Cc1ccc2ccccc2c1)NC(C)=O | 149
3 | 21 | 2.3 | 121 | 135 | 66 | 142 | – | – | – | CC(=O)N[C@@H](Cc1ccc2ccccc2c1)C(=O)N[C@@H](Cc1ccc(O)cc1)C(=O)N[C@@H](Cc1ccc2ccccc2c1)C(=O)N[C@@H](CCCN=C(N)N)C(=O)N[C@@H](C)C(N)=O (Ac-[2Nal]Y[2Nal]RA-NH2) | 156
4 | 49 | 3.5 | 116 | 136 | 87 | 145 | – | – | – | CC(=O)N[C@@H](Cc1ccc2ccccc2c1)C(=O)N[C@@H](CC(C)C)C(=O)N[C@@H](CCCN=C(N)N)C(=O)N[C@@H](C)C(N)=O (Ac-[2Nal]LRA-NH2) | 155
5 | – | 9 | – | 14 | – | 34 | 134 | 69 | – | CCNC(=O)[C@@H]1CCCN1C(=O)[C@H](CCCN=C(N)N)NC(=O)[C@H](CC(C)C)NC(=O)[C@@H](Cc1cccnc1)NC(=O)[C@H](Cc1ccc(O)cc1)NC(=O)[C@H](CO)NC(=O)[C@@H](Cc1ccc2ccccc2c1)NC(C)=O | 279
6 | – | 3.8 | – | – | – | 149 | 158 | 170 | 165 | CC(C)C[C@H](NC(=O)C(Cc1ccc2ccccc2c1)NC(=O)[C@H](Cc1ccc(O)cc1)NC(=O)[C@H](CO)NC(=O)[C@H](Cc1cccnc1)NC(=O)[C@H](Cc1ccc(Cl)cc1)NC(=O)[C@@H]1CCC(=O)N1)C(=O)N[C@@H](CCCN=C(N)N)C(=O)N1CCC[C@H]1C(=O)N[C@H](C)C(N)=O (stereo in doubt) | 132
7 | – | 4.1 | – | 3 | – | 4 | 74 | 13 | 154 | CC(=O)N[C@H](Cc1ccc2ccccc2c1)C(=O)N[C@@H](CO)C(=O)N[C@@H](Cc1ccc(O)cc1)C(=O)N[C@H](Cc1ccc2ccccc2c1)C(=O)N[C@@H](CC(C)C)C(=O)N[C@@H](CCCN=C(N)N)C(=O)N1CCC[C@H]1C(N)=O | 167
8 | – | 2.1 | – | – | – | 2 | 40 | 10 | 85 | CCNC(=O)[C@@H]1CCCN1C(=O)[C@H](CCCN=C(N)N)NC(=O)[C@H](CC(C)C)NC(=O)[C@@H](Cc1c[nH]c2ccccc12)NC(=O)[C@H](Cc1ccc(O)cc1)NC(=O)[C@H](CO)NC(=O)[C@@H](Cc1ccc2ccccc2c1)NC(C)=O | 149
9 | – | 2.1 | – | 23 | – | 55 | 135 | 104 | 127 | CC(=O)NC(Cc1ccc2ccccc2c1)C(=O)N[C@@H](CO)C(=O)N[C@@H](Cc1ccc(O)cc1)C(=O)NC(Cc1ccc2ccccc2c1)C(=O)N[C@@H](CC(C)C)C(=O)N[C@@H](CCCCNC(C)C)C(=O)N1CCC[C@H]1C(=O)N[C@H](C)C(N)=O (stereo in doubt) | 149
10 | – | 2.3 | – | 4 | – | 13 | 117 | 37 | – | CC(=O)N[C@@H](Cc1ccc2ccccc2c1)C(=O)N[C@@H](CO)C(=O)N[C@@H](Cc1ccc2ccccc2c1)C(=O)N[C@@H](CC(C)C)C(=O)N[C@@H](CCCN=C(N)N)C(=O)N1CCC[C@H]1C(=O)N[C@@H](C)C(N)=O (Ac-[2Nal]S[2Nal]LRPA-NH2) | 155
11 | – | 3.1 | 55 | 151 | 11 | 155 | – | 148 | – | CCNC(=O)[C@@H]1CCCN1C(=O)[C@H](CC(C)C)NC(=O)[C@H](Cc1ccc2ccccc2c1)NC(=O)[C@H](Cc1ccc(O)cc1)NC(=O)[C@H](CO)NC(=O)[C@H](Cc1ccc2ccccc2c1)NC(C)=O (Ac-[2Nal]SY[2Nal]LP-NHEt) | 145
12 | – | 3.5 | – | 77 | – | 145 | 165 | 152 | 152 | CC(=O)N[C@@H](Cc1ccc(Cl)cc1)C(=O)N[C@@H](Cc1cccnc1)C(=O)N[C@@H](CO)C(=O)N[C@@H](Cc1ccc(O)cc1)C(=O)NC(Cc1ccc2ccccc2c1)C(=O)N[C@@H](CC(C)C)C(=O)N[C@@H](CCCN=C(N)N)C(=O)N1CCC[C@H]1C(=O)N[C@H](C)C(N)=O (stereo in doubt) | 151
13 | – | – | – | – | – | – | – | – | – | CC(=O)N[C@H](Cc1ccc2ccccc2c1)C(=O)N[C@@H](CO)C(=O)N[C@@H](Cc1ccc(O)cc1)C(=O)N[C@H](Cc1cccnc1)C(=O)N[C@@H](CC(C)C)C(=O)N[C@@H](CCCN=C(N)N)C(=O)N1CCC[C@H]1C(=O)N[C@H](C)C(N)=O | 251
14 | – | 3.8 | – | 45 | – | 50 | 157 | 112 | – | CC(=O)N[C@H](Cc1ccc2ccccc2c1)C(=O)N[C@@H](CO)C(=O)N[C@@H](Cc1ccc(O)cc1)C(=O)N[C@H](Cc1ccc2ccccc2c1)C(=O)N[C@@H](CC(C)C)C(=O)N[C@@H](CCCN=C(N)N)C(=O)N1CCC[C@H]1C(=O)NCC(N)=O | 132
15 | – | 2.1 | – | – | – | 8 | 72 | 27 | 108 | CCNC(=O)[C@@H]1CCCN1C(=O)C(CCCN=C(N)N)NC(=O)[C@H](CC(C)C)NC(=O)[C@H](CCCCNC(=O)c1ccccn1)NC(=O)C(CCCCNC(=O)c1ccccn1)NC(=O)[C@H](CO)NC(=O)[C@H](Cc1ccc2ccccc2c1)NC(C)=O (stereo partly specified) | –
16 | – | 6.3 | – | 29 | – | 67 | 201 | 154 | – | CC(=O)N[C@H](Cc1ccc2ccccc2c1)C(=O)N[C@@H](CO)C(=O)N[C@@H](Cc1ccc(O)cc1)C(=O)N[C@H](CCCCNC(=O)c1ccccn1)C(=O)N[C@@H](CC(C)C)C(=O)N[C@@H](CCCN=C(N)N)C(=O)N1CCC[C@H]1C(=O)N[C@H](C)C(N)=O | 241
17 | – | 3.5 | – | 4 | – | 6 | 133 | 26 | 146 | CCNC(=O)[C@@H]1CCCN1C(=O)[C@H](CCCCNC(C)C)NC(=O)[C@H](CC(C)C)NC(=O)C(Cc1ccc2ccccc2c1)NC(=O)[C@H](Cc1ccc(O)cc1)NC(=O)[C@H](CO)NC(=O)C(Cc1ccc2ccccc2c1)NC(C)=O (stereo in doubt) | 148
18 | – | 4.8 | – | 11 | – | 33 | 112 | 72 | – | CC(=O)N[C@@H](Cc1ccc2ccccc2c1)C(=O)N[C@@H](CO)C(=O)N[C@@H](Cc1ccc(O)cc1)C(=O)N[C@@H](Cc1cccnc1)C(=O)N[C@@H](CC(C)C)C(=O)N[C@@H](CCCN=C(N)N)C(=O)N1CCC[C@H]1C(=O)N[C@H](C)C(N)=O | –
19 | – | 7.2 | – | 8 | – | 26 | 118 | 60 | – | CC(=O)N[C@H](Cc1ccc2ccccc2c1)C(=O)N[C@@H](CO)C(=O)N[C@@H](CCCCNC(=O)c1ccccn1)C(=O)N[C@H](CCCCNC(=O)c1ccccn1)C(=O)N[C@@H](CC(C)C)C(=O)N[C@@H](CCCN=C(N)N)C(=O)N1CCC[C@H]1C(=O)N[C@H](C)C(N)=O | 224
20 | – | – | – | – | – | – | – | – | – | CCNC(=O)[C@@H]1CCCN1C(=O)[C@H](CCCCNC(C)C)NC(=O)[C@H](CC(C)C)NC(=O)[C@@H](CCCCNC(=O)c1ccccn1)NC(=O)[C@H](Cc1ccc(O)cc1)NC(=O)[C@H](CO)NC(=O)[C@@H](Cc1ccc2ccccc2c1)NC(C)=O | 151
21 | – | 3.5 | – | – | – | 118 | 200 | 157 | 194 | CCNC(=O)[C@@H]1CCCN1C(=O)[C@H](CCCCNC(C)C)NC(=O)[C@H](CC(C)C)NC(=O)[C@H](CCCCNC(=O)c1ccccn1)NC(=O)[C@H](Cc1ccc(O)cc1)NC(=O)[C@H](CO)NC(=O)[C@H](Cc1ccc2ccccc2c1)NC(C)=O | –
